Measured values published in ChEMBL document CHEMBL1140929, “Synthesis and evaluation of 18F-labeled 2-phenylbenzothiazoles as positron emission tomography imaging agents for amyloid plaques in Alzheimer's disease” (J Med Chem, 2009).

Experiments:
Lung [1] = assay: Biodistribution in NMRI mouse lung assessed per gram of tissue at 3.7 MBq/mL, iv after 60 mins by gamma counting; assay type: ADME, organism-based; details: in vivo, 1 h
Summary of the method: (§1)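 Male NMRI mice (30-40 g) anaesthetised with 0.1 mL ip Hypnorm (fentanyl citrate 63 µg/mL, fluanisone 2 mg/mL). Each received 0.1 mL of HPLC-purified 18F tracer, diluted in 0.9% NaCl to 3.7 MBq/mL (ethanol ≤10%, THF ≤0.02%), via tail vein. Killed by decapitation at 2 or 60 min; blood and organs weighed and γ-counted. Background-corrected, expressed as %ID or %ID/g.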

Stomach [2] = assay: Biodistribution in NMRI mouse stomach at 3.7 MBq/mL, iv after 2 mins by gamma counting; assay type: ADME, organism-based; details: in vivo; summary of the method: as §1
Heart [3] = assay: Biodistribution in NMRI mouse heart at 3.7 MBq/mL, iv after 60 mins by gamma counting; assay type: ADME, organism-based; details: in vivo, 1 h; summary of the method: as §1
Kidney [4] = assay: Biodistribution in NMRI mouse kidney assessed per gram of tissue at 3.7 MBq/mL, iv after 60 mins by gamma counting; assay type: ADME, organism-based; details: in vivo, 1 h; summary of the method: as §1
[5] = Biodistribution in NMRI mouse cerebrum assessed per gram of tissue at 3.7 MBq/mL, iv after 60 mins by gamma counting; assay type: ADME, organism-based; details: in vivo, 1 h; summary of the method: as §1
Lung [6] = assay: Biodistribution in NMRI mouse lung at 3.7 MBq/mL, iv after 2 mins by gamma counting; assay type: ADME, organism-based; details: in vivo
[7] = Biodistribution in NMRI mouse spleen/pancreas at 3.7 MBq/mL, iv after 60 mins by gamma counting; assay type: ADME, organism-based; details: in vivo, 1 h; summary of the method: as §1
Stomach [8] = assay: Biodistribution in NMRI mouse stomach at 3.7 MBq/mL, iv after 60 mins by gamma counting; assay type: ADME, organism-based; details: in vivo, 1 h; summary of the method: as §1
Blood [9] = assay: Biodistribution in NMRI mouse blood at 3.7 MBq/mL, iv after 2 mins by gamma counting; assay type: ADME, organism-based; details: in vivo; summary of the method: as §1
[10] = Biodistribution in NMRI mouse urine at 3.7 MBq/mL, iv after 2 mins by gamma counting; assay type: ADME, organism-based; details: in vivo; summary of the method: as §1
[11] = Biodistribution in NMRI mouse cerebrum at 3.7 MBq/mL, iv after 2 mins by gamma counting; assay type: ADME, organism-based; details: in vivo; summary of the method: as §1
Liver [12] = assay: Biodistribution in NMRI mouse liver assessed per gram of tissue at 3.7 MBq/mL, iv after 2 mins by gamma counting; assay type: ADME, organism-based; details: in vivo; summary of the method: as §1
Liver [13] = assay: Biodistribution in NMRI mouse liver at 3.7 MBq/mL, iv after 60 mins by gamma counting; assay type: ADME, organism-based; details: in vivo, 1 h; summary of the method: as §1
Liver [14] = assay: Biodistribution in NMRI mouse liver at 3.7 MBq/mL, iv after 2 mins by gamma counting; assay type: ADME, organism-based; details: in vivo; summary of the method: as §1
[15] = Biodistribution in NMRI mouse spleen/pancreas assessed per gram of tissue at 3.7 MBq/mL, iv after 2 mins by gamma counting; assay type: ADME, organism-based; details: in vivo; summary of the method: as §1
Kidney [16] = assay: Biodistribution in NMRI mouse kidney at 3.7 MBq/mL, iv after 2 mins by gamma counting; assay type: ADME, organism-based; details: in vivo; summary of the method: as §1
Lung [17] = assay: Biodistribution in NMRI mouse lung at 3.7 MBq/mL, iv after 60 mins by gamma counting; assay type: ADME, organism-based; details: in vivo, 1 h; summary of the method: as §1
Cerebellum [18] = assay: Biodistribution in NMRI mouse cerebellum assessed per gram of tissue at 3.7 MBq/mL, iv after 60 mins by gamma counting; assay type: ADME, organism-based; details: in vivo, 1 h; summary of the method: as §1
Heart [19] = assay: Biodistribution in NMRI mouse heart assessed per gram of tissue at 3.7 MBq/mL, iv after 2 mins by gamma counting; assay type: ADME, organism-based; details: in vivo; summary of the method: as §1
Cerebellum [20] = assay: Biodistribution in NMRI mouse cerebellum at 3.7 MBq/mL, iv after 2 mins by gamma counting; assay type: ADME, organism-based; details: in vivo; summary of the method: as §1
Blood [21] = assay: Biodistribution in NMRI mouse blood assessed per gram of tissue at 3.7 MBq/mL, iv after 60 mins by gamma counting; assay type: ADME, organism-based; details: in vivo, 1 h; summary of the method: as §1
Heart [22] = assay: Biodistribution in NMRI mouse heart assessed per gram of tissue at 3.7 MBq/mL, iv after 60 mins by gamma counting; assay type: ADME, organism-based; details: in vivo, 1 h; summary of the method: as §1
[23] = Biodistribution in NMRI mouse cerebrum at 3.7 MBq/mL, iv after 60 mins by gamma counting; assay type: ADME, organism-based; details: in vivo, 1 h; summary of the method: as §1
Blood [24] = assay: Biodistribution in NMRI mouse blood assessed per gram of tissue at 3.7 MBq/mL, iv after 2 mins by gamma counting; assay type: ADME, organism-based; details: in vivo; summary of the method: as §1
Intestine [25] = assay: Biodistribution in NMRI mouse intestine at 3.7 MBq/mL, iv after 60 mins by gamma counting; assay type: ADME, organism-based; details: in vivo, 1 h; summary of the method: as §1
[26] = Biodistribution in NMRI mouse cerebrum assessed per gram of tissue at 3.7 MBq/mL, iv after 2 mins by gamma counting; assay type: ADME, organism-based; details: in vivo; summary of the method: as §1
Blood [27] = assay: Biodistribution in NMRI mouse blood at 3.7 MBq/mL, iv after 60 mins by gamma counting; assay type: ADME, organism-based; details: in vivo, 1 h; summary of the method: as §1
Heart [28] = assay: Biodistribution in NMRI mouse heart at 3.7 MBq/mL, iv after 2 mins by gamma counting; assay type: ADME, organism-based; details: in vivo; summary of the method: as §1
[29] = Biodistribution in NMRI mouse spleen/pancreas assessed per gram of tissue at 3.7 MBq/mL, iv after 60 mins by gamma counting; assay type: ADME, organism-based; details: in vivo, 1 h; summary of the method: as §1
Cerebellum [30] = assay: Biodistribution in NMRI mouse cerebellum at 3.7 MBq/mL, iv after 60 mins by gamma counting; assay type: ADME, organism-based; details: in vivo, 1 h; summary of the method: as §1
[31] = Biodistribution in NMRI mouse urine at 3.7 MBq/mL, iv after 60 mins by gamma counting; assay type: ADME, organism-based; details: in vivo, 1 h; summary of the method: as §1
Lung [32] = assay: Biodistribution in NMRI mouse lung assessed per gram of tissue at 3.7 MBq/mL, iv after 2 mins by gamma counting; assay type: ADME, organism-based; details: in vivo; summary of the method: as §1
Kidney [33] = assay: Biodistribution in NMRI mouse kidney assessed per gram of tissue at 3.7 MBq/mL, iv after 2 mins by gamma counting; assay type: ADME, organism-based; details: in vivo; summary of the method: as §1
Intestine [34] = assay: Biodistribution in NMRI mouse intestine at 3.7 MBq/mL, iv after 2 mins by gamma counting; assay type: ADME, organism-based; details: in vivo; summary of the method: as §1
Liver [35] = assay: Biodistribution in NMRI mouse liver assessed per gram of tissue at 3.7 MBq/mL, iv after 60 mins by gamma counting; assay type: ADME, organism-based; details: in vivo, 1 h; summary of the method: as §1
Kidney [36] = assay: Biodistribution in NMRI mouse kidney at 3.7 MBq/mL, iv after 60 mins by gamma counting; assay type: ADME, organism-based; details: in vivo, 1 h; summary of the method: as §1
[37] = Biodistribution in NMRI mouse spleen/pancreas at 3.7 MBq/mL, iv after 2 mins by gamma counting; assay type: ADME, organism-based; details: in vivo; summary of the method: as §1
Cerebellum [38] = assay: Biodistribution in NMRI mouse cerebellum assessed per gram of tissue at 3.7 MBq/mL, iv after 2 mins by gamma counting; assay type: ADME, organism-based; details: in vivo; summary of the method: as §1
[39] = molecular target: Amyloid-beta precursor protein (Homo sapiens, UniProt P05067); assay: Displacement of [125I]IMPY from beta-amyloid plaques in Alzheimer's disease patient brain homogenate; assay type: tissue-based
Sequence of Amyloid-beta precursor protein (P05067 whole entry): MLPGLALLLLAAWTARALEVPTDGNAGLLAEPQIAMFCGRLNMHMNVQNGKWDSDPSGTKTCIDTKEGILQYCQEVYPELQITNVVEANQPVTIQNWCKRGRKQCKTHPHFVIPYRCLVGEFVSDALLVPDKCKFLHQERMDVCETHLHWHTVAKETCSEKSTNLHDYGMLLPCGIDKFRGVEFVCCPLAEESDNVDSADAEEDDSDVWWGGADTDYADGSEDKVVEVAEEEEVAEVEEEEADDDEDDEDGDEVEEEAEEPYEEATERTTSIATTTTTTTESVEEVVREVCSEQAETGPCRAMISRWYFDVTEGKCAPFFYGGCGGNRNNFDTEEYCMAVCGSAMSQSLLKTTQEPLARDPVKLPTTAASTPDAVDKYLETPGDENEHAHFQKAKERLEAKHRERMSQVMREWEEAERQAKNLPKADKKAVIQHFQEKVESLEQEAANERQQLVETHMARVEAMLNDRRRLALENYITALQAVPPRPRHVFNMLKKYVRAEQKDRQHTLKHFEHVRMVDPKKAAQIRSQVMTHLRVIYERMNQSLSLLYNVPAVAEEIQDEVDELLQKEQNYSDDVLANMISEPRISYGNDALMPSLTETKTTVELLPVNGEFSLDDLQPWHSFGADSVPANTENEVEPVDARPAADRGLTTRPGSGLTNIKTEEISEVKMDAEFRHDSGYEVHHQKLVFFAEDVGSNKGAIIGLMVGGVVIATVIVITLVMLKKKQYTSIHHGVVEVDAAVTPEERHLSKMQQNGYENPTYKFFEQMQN

Oc1ccc2nc(-c3ccc([18F])cc3)sc2c1
Drug uptake (Lung [1]): 5.5 % ID/g | Drug uptake (Stomach [2]): 1.1 %ID | Drug uptake (Heart [3]): 0.1 %ID | Drug uptake (Kidney [4]): 11.8 % ID/g | Drug uptake [5]: 0.57 % ID/g | Drug uptake (Lung [6]): 7.6 %ID | Drug uptake [7]: 0.5 %ID | Drug uptake (Stomach [8]): 0.5 %ID | Drug uptake (Blood [9]): 10 %ID | Drug uptake [10]: 0.1 %ID | Drug uptake [11]: 1.35 %ID | Drug uptake (Liver [12]): 13.3 % ID/g | Drug uptake (Liver [13]): 24.6 %ID | Drug uptake (Liver [14]): 28.1 %ID | Drug uptake [15]: 4 % ID/g | Drug uptake (Kidney [16]): 7 %ID | Drug uptake (Lung [17]): 1.5 %ID | Drug uptake (Cerebellum [18]): 0.76 % ID/g | Drug uptake (Heart [19]): 5.8 % ID/g | Drug uptake (Cerebellum [20]): 0.55 %ID | Drug uptake (Blood [21]): 1.3 % ID/g | Drug uptake (Heart [22]): 1.3 % ID/g | Drug uptake [23]: 0.16 %ID | Drug uptake (Blood [24]): 4 % ID/g | Drug uptake (Intestine [25]): 36.7 %ID | Drug uptake [26]: 4.7 % ID/g | Drug uptake (Blood [27]): 3.3 %ID | Drug uptake (Heart [28]): 0.9 %ID | Drug uptake [29]: 1.8 % ID/g | Drug uptake (Cerebellum [30]): 0.08 %ID | Drug uptake [31]: 11.3 %ID | Drug uptake (Lung [32]): 28.1 % ID/g | Drug uptake (Kidney [33]): 12.6 % ID/g | Drug uptake (Intestine [34]): 7.1 %ID | Drug uptake (Liver [35]): 11.9 % ID/g | Drug uptake (Kidney [36]): 5.9 %ID | Drug uptake [37]: 1.2 %ID | Drug uptake (Cerebellum [38]): 5.13 % ID/g

O=C(O)c1ccc2nc(-c3ccc(F)cc3)sc2c1
Ki [39]: > 4000 nM

Cc1ccc2nc(-c3ccc(F)cc3)sc2c1
Ki [39]: 5.7 nM

COc1ccc2nc(-c3ccc([18F])cc3)sc2c1
Drug uptake (Lung [1]): 2.1 % ID/g | Drug uptake (Stomach [2]): 1.1 %ID | Drug uptake (Heart [3]): 0.1 %ID | Drug uptake (Kidney [4]): 14.2 % ID/g | Drug uptake [5]: 0.43 % ID/g | Drug uptake [7]: 0.2 %ID | Drug uptake (Stomach [8]): 1.2 %ID | Drug uptake (Blood [9]): 4.9 %ID | Drug uptake [10]: 0.2 %ID | Drug uptake [11]: 1.57 %ID | Drug uptake (Liver [12]): 9.9 % ID/g | Drug uptake (Liver [13]): 13.6 %ID | Drug uptake (Liver [14]): 19.9 %ID | Drug uptake [15]: 4.1 % ID/g | Drug uptake (Kidney [16]): 8.6 %ID | Drug uptake (Lung [17]): 0.6 %ID | Drug uptake (Cerebellum [18]): 0.68 % ID/g | Drug uptake (Heart [19]): 3.9 % ID/g | Drug uptake (Cerebellum [20]): 0.56 %ID | Drug uptake (Blood [21]): 1.7 % ID/g | Drug uptake (Heart [22]): 0.6 % ID/g | Drug uptake [23]: 0.13 %ID | Drug uptake (Blood [24]): 2 % ID/g | Drug uptake (Intestine [25]): 34.3 %ID | Drug uptake [26]: 5.1 % ID/g | Drug uptake (Blood [27]): 4.4 %ID | Drug uptake (Heart [28]): 0.8 %ID | Drug uptake [29]: 0.4 % ID/g | Drug uptake (Cerebellum [30]): 0.07 %ID | Drug uptake [31]: 16.9 %ID | Drug uptake (Lung [32]): 9.9 % ID/g | Drug uptake (Kidney [33]): 13.9 % ID/g | Drug uptake (Intestine [34]): 8.4 %ID | Drug uptake (Liver [35]): 6.7 % ID/g | Drug uptake (Kidney [36]): 9.4 %ID | Drug uptake [37]: 1.3 %ID | Drug uptake (Cerebellum [38]): 5.12 % ID/g
